According to ChEMBL document CHEMBL4052624, “Metallo-β-lactamase inhibitors by bioisosteric replacement: Preparation, activity and binding” (Eur J Med Chem, 2017):
Converted amounts (≈) assume the structure as drawn. The source made the active and inactive calls. No cut-off for these calls is given here.

How the values were obtained:
[1] = biological target: GIM-1 protein (Pseudomonas aeruginosa) (UniProt Q704V1); assay: Inhibition of Pseudomonas aeruginosa GIM-1 expressed in Escherichia coli SNO3 whole cells using nitrocefin as substrate at 250 uM preincubated for 20 mins followed by substrate addition measured every min up to 60 mins by spectrophotometric analysis relative to control
Outline: (§1)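 β-lactamase-negative E. coli SNO3 carrying blaVIM-2, blaGIM-1 or blaNDM-1 in pET26b(+). Hydrolysis of the reporter substrate followed as the initial slope over up to 60 min. Percent inhibition calculated from slopes relative to a no-inhibitor control; EDTA used as positive control.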

[2] = biological target: GIM-1 protein (Pseudomonas aeruginosa, UniProt Q704V1); assay: Inhibition of Pseudomonas aeruginosa 6His-tagged GIM-1 (Q19 to D250 residues) expressed in Escherichia coli BL21 Star(DE3) pLysS using nitrocefin as substrate preincubated for 5 mins followed by substrate addition by spectrophotometric analysis
Outline: (§2)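 His-tagged enzyme, TEV-cleaved, ~95% pure by SDS-PAGE. 10 nM enzyme with 16 inhibitor concentrations in a 2-fold series, in 50 mM HEPES pH 7.2 with ZnCl2 and BSA, preincubated 5 min at 25 °C. Then 100 µM substrate added: imipenem for NDM-1 read at 260 nm, nitrocefin for GIM-1 read at 482 nm. Initial rates in triplicate, fitted to a log[inhibitor] dose–response curve for IC50.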

[3] = system: Pseudomonas aeruginosa; assay: Growth inhibition of Pseudomonas aeruginosa K34-7 after 20 hrs
[4] = system: Escherichia coli; assay: Growth inhibition of Escherichia coli 50639799 after 20 hrs
[5] = biological target: Beta-lactamase VIM-2 (Pseudomonas aeruginosa) (UniProt Q9K2N0); assay: Inhibition of VIM-2 in Pseudomonas aeruginosa K34-7 assessed as potentiation of meropenem-induced antimicrobial activity by measuring meropenem MIC at 125 uM after 20 hrs (reference value: 32 to 64 mg/L)
[6] = biological target: T1, Beta-lactamase VIM-2 (Pseudomonas aeruginosa, UniProt Q9K2N0); assay: Inhibition of Pseudomonas aeruginosa 301-5473 6His-tagged VIM-2 (V27 to E268 residues) expressed in Escherichia coli BL21 Star(DE3) pLysS using nitrocefin as substrate preincubated for 5 mins followed by substrate addition by spectrophotometric analysis
Outline: (§3)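 Purified VIM-2 and GIM-1 were each used at 10 nM in 50 mM HEPES pH 7.2 with ZnCl₂ and BSA. Each enzyme was preincubated with inhibitor at 25 °C for 5 min, using sixteen concentrations in a 2-fold series. Nitrocefin was then added and the absorbance rise at 482 nm was read. Initial velocities, measured in triplicate, were fitted to log[inhibitor] vs response curves to give IC50. Line 3 is the ratio of the two IC50s.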

[7] = biological target: Beta-lactamase VIM-2 (Pseudomonas aeruginosa) (UniProt Q9K2N0); assay: Inhibition of Pseudomonas aeruginosa 301-5473 VIM-2 expressed in Escherichia coli SNO3 whole cells using nitrocefin as substrate at 250 uM preincubated for 20 mins followed by substrate addition measured every min up to 60 mins by spectrophotometric analysis relative to control; outline: as §1
[8] = Inhibition of Klebsiella pneumoniae 6His-tagged NDM1 (G36 to R280 residues) expressed in Escherichia coli BL21 Star(DE3) pLysS using imipenem as substrate preincubated for 5 mins followed by substrate addition by spectrophotometric analysis; outline: as §2
[9] = system: Escherichia coli; assay: Inhibition of VIM-29 in Escherichia coli 50639799 assessed as potentiation of meropenem-induced antimicrobial activity by measuring meropenem MIC at 125 uM after 20 hrs (reference value: 8 to 32 mg/L)
[10] = system: Klebsiella pneumoniae; assay: Growth inhibition of Klebsiella pneumoniae K66-45 after 20 hrs
[11] = system: Klebsiella pneumoniae; assay: Inhibition of Klebsiella pneumoniae NDM1 expressed in Escherichia coli SNO3 whole cells using imipenem as substrate at 250 uM preincubated for 20 mins followed by substrate addition measured every min up to 60 mins by spectrophotometric analysis relative to control; outline: as §1
[12] = system: Klebsiella pneumoniae; assay: Inhibition of NDM-1 in Klebsiella pneumoniae K66-45 assessed as potentiation of meropenem-induced antimicrobial activity by measuring meropenem MIC at 125 uM after 20 hrs (reference value: 32 to 64 mg/L)
[13] = system: Pseudomonas aeruginosa; assay: Selectivity ratio of IC50 for Pseudomonas aeruginosa 301-5473 6His-tagged VIM-2 (V27 to E268 residues) expressed in Escherichia coli BL21 Star(DE3) pLysS to IC50 for Pseudomonas aeruginosa 6His-tagged GIM-1 (Q19 to D250 residues) expressed in Escherichia coli BL21 Star(DE3) pLysS; outline: as §3
[14] = biological target: T1, Beta-lactamase VIM-2; assay: Inhibition of Pseudomonas aeruginosa VIM-2 expressed in Escherichia coli NCB326-1B2 using nitrocefin as substrate after 5 mins by spectrophotometric analysis
[15] = system: Pseudomonas aeruginosa; assay: Selectivity ratio of IC50 for Pseudomonas aeruginosa 6His-tagged GIM-1 (Q19 to D250 residues) expressed in Escherichia coli BL21 Star(DE3) pLysS to IC50 for Pseudomonas aeruginosa 301-5473 6His-tagged VIM-2 (V27 to E268 residues) expressed in Escherichia coli BL21 Star(DE3) pLysS
[16] = Selectivity ratio of IC50 for Pseudomonas aeruginosa 6His-tagged GIM-1 (Q19 to D250 residues) expressed in Escherichia coli BL21 Star(DE3) pLysS to IC50 for Klebsiella pneumoniae 6His-tagged NDM1 (G36 to R280 residues) expressed in Escherichia coli BL21 Star(DE3) pLysS

GIM-1 protein (Pseudomonas aeruginosa), sequence (Q704V1 as listed by the source): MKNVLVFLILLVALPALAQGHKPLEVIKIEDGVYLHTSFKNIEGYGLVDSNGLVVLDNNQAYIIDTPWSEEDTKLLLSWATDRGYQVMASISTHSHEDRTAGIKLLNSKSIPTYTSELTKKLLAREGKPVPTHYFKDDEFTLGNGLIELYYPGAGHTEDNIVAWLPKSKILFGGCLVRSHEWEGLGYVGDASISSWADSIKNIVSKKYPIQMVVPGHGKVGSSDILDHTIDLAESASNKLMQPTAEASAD
GIM-1 protein, sequence (Q704V1 whole entry, the tested form may be a part): as the sequence (Q704V1 as listed by the source) above

| SMILES | inhibition [1] | IC50 ([2]; read-out: IC50) [µM] | MIC [3] [µg/mL] | MIC [4] [µg/mL] | MIC [5] [µg/mL] | IC50 [6] [µM] | inhibition [7] | IC50 ([8]; read-out: IC50) [µM] | MIC [9] [µg/mL] | MIC [10] [µg/mL] | inhibition [11] | MIC [12] [µg/mL] | Ratio IC50 [13] | IC50 [14] [µM] | Ratio IC50 [15] | Ratio IC50 [16] | IC50 [2] | IC50 [8] |
| --- | --- | --- | --- | --- | --- | --- | --- | --- | --- | --- | --- | --- | --- | --- | --- | --- | --- | --- |
| O=P(O)(O)C(CS)CCCc1ccccc1 (configuration not stated) | 46% | 28 | 1000 (≈ 3840 µM) | > 1000 | 32 | 33.2 | 95% | 7.1 | 1 | 1000 (≈ 3840 µM) | 45% | 32 |  |  |  |  |  |  |
| SCC(CCCc1ccccc1)c1nnn[nH]1 (configuration not stated) | 25% | 68 |  |  |  | 28 | 67% | 12 |  |  | 16% |  |  |  |  |  |  |  |
| O=P(O)(O)C(CO)CCCCc1ccccc1 (configuration not stated) | 14% | > 10 |  |  |  | 4.5 | 88% | 127 |  |  | 4% |  |  |  |  |  |  |  |
| CCOP(=O)(OCC)C(CCc1ccccc1)CSC(C)=O (configuration not stated) | 25% | 18 |  |  |  | 133 | 17% |  |  |  | inactive |  |  |  |  |  |  |  |
| CCOP(=O)(OCC)C(CS)CCc1ccccc1 (configuration not stated) | 64% | 0.18 | > 500 |  | 32 | 0.89 | 78% | 2.2 | 8 | > 500 | 33% | 32 | 5 |  |  |  |  |  |
| CCOP(=O)(OCC)C(CS)CCCc1ccccc1 (configuration not stated) | 48% | 0.31 | > 500 |  | 32 | 0.38 | 79% | 1.8 | 8 | > 500 | 62% | 32 |  |  |  |  |  |  |
| O=C(O)C(CS)CCCCc1ccccc1 (configuration not stated) |  |  |  |  |  | 2.9 |  | 56 |  |  |  |  |  | 1.1 |  |  |  |  |
| CCOP(=O)(OCC)C(CO)CCc1ccccc1 (configuration not stated) |  | > 10 |  |  |  | > 10 |  | > 10 |  |  |  |  |  |  |  |  |  |  |
| CC(=O)SCC(CCCc1ccccc1)P(=O)(O)O (configuration not stated) | 37% | 26 | > 500 | > 1000 | 32 | 4.7 | 95% | 6.6 | 1 | > 500 | 38% | 32 |  |  |  |  |  |  |
| CCOP(=O)(OCC)C(CCCCc1ccccc1)CSC(C)=O (configuration not stated) | 25% | 13 |  |  |  | 20 | 12% |  |  |  | inactive |  |  |  |  |  |  |  |
| CC(=O)SCC(CCCc1ccccc1)c1nnn[nH]1 (configuration not stated) | 20% | 162 to 163 |  |  |  | 42 | 77% | 144 |  |  |  |  |  |  |  |  |  |  |
| O=P(O)(O)C(CS)CCc1ccccc1 (configuration not stated) | 37% | 23 | > 500 |  | 32 | 7.8 | 92% | 5.9 | 4 | > 500 | 42% | 32 |  |  | 2 to 4 | 2 to 4 |  |  |
| CCOP(=O)(OCC)C(CCCc1ccccc1)CSC(C)=O (configuration not stated) | 21% | 26 | > 1000 | > 1000 | 32 | 34 | 14% |  | 4 to 8 | > 1000 | inactive | 64 |  |  |  |  |  |  |
| O=P(O)(O)C(CO)CCCc1ccccc1 (configuration not stated) | 16% | > 10 |  |  |  | 34 | 66% | 77 |  |  |  |  |  |  |  |  |  |  |
| CCOP(=O)(OCC)C(CS)CCCCc1ccccc1 (configuration not stated) |  |  |  |  |  | 1.67 |  |  |  |  |  |  |  |  |  |  | Nd(Insoluble) | Nd(Insoluble) |
| CC(=O)SCC(CCCCc1ccccc1)P(=O)(O)O (configuration not stated) | 50% | 20 | > 500 |  | 32 | 1.8 | 97% | 2.5 | 2 | > 500 | 37% | 32 |  |  |  |  |  |  |
| CCOP(=O)(OCC)C(CO)CCCCc1ccccc1 (configuration not stated) | 4% | 280 |  |  |  | > 10 | inactive | > 10 |  |  | 1% |  |  |  |  |  |  |  |
| O=P(O)(O)C(CO)CCc1ccccc1 (configuration not stated) | 23% | 99 |  |  |  | 27 to 35 | 61% | 59 |  |  | 3.75% |  |  |  |  |  |  |  |
| CC(=O)SCC(CCc1ccccc1)P(=O)(O)O (configuration not stated) | 40% | 12 |  |  |  | 2.3 | 94% | 2.9 |  |  | 39% |  |  |  |  |  |  |  |
| c1ccc(CCCC(CSC2CCCCC2)c2nnn[nH]2)cc1 (configuration not stated) | 8% | 36 to 162 |  |  |  | 5 | 73% | 10 |  |  | inactive |  |  |  |  |  |  |  |
| CC(=O)SCC(Cc1ccccc1)c1nnn[nH]1 (configuration not stated) | 55% | 203 |  |  |  | 67 | 76% | 81 |  |  | 32% |  |  |  |  |  |  |  |
| O=P(O)(O)C(CS)CCCCc1ccccc1 (configuration not stated) | 31% | 16 |  |  |  | 8.6 | 94% | 8.5 |  |  | 42% |  |  |  | 2 to 4 | 2 to 4 |  |  |
| CCOP(=O)(OCC)C(CO)CCCc1ccccc1 (configuration not stated) | inactive | > 10 |  |  |  | > 10 | inactive | > 10 |  |  | inactive |  |  |  |  |  |  |  |
